Assay results published in PMC7540414 (The Prostate, 2020).

Tests used:
[1] = system: patient 1 tumor CR cells; experiment: Drug sensitivity assay; type: cell-based, Human; conditions: for Sensitivity of tumor-derived CR cells compared with benign CR cells: patient 1, IC50 comparison, 72 hour, P < .05 where significant
Procedure, shortened: (§1)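 Tumor CR cells came from radical prostatectomy tissue (>70% tumor) by protease dissociation and the conditional reprogramming method, alongside matched benign CR cells. 3000 cells per well were seeded in conditioned medium, in triplicate. After 24 h, medium containing test compound was added. […] Values are mean ± SD of three separate experiments in triplicate.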

[2] = system: patient 2 tumor CR cells; experiment: Drug sensitivity assay; type: cell-based, Human; conditions: for Sensitivity of tumor-derived CR cells compared with normal CR cells: patient 2, IC50 comparison, 72 hour, P < .01 where significant
Procedure, shortened: as §1

[3] = system: metastatic CRPC; conditions: phase II trial, CFZ in combination with other drugs; cited from earlier work
[4] = system: tumor CR cells; type: cell-based, Human; conditions: shared by patients 1 and 2; FDR 0.05; FC 1.5
Procedure, shortened: (§2)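 Tumor and normal CR cells from each patient were grown in conditioned medium and given test compound (28 nM for patient 1, 6.5 nM for patient 2) or DMSO, then profiled by RNA-seq. Treated-vs-DMSO DEGs were called at FDR < 0.05 and FC 1.5. Induced and inhibited gene sets were compared across both patients' cells by Venn diagram (Venny).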

[5] = system: normal CR cells; type: cell-based, Human; conditions: shared by patients 1 and 2; FDR 0.05; FC 1.5
Procedure, shortened: as §2

[6] = system: metastatic CRPC; conditions: phase I trials; cited from earlier work

## N[C@@H](CCC(=O)N[C@@H](CS)C(=O)NCC(=O)O)C(=O)O [GSH, glutathione]
[1]
  Sensitivity of tumor-derived CR cells compared with benign CR cells: No significant differential responses
[2]
  Sensitivity of tumor-derived CR cells compared with normal CR cells: No significant differential responses

## CC(C)C[C@H](NC(=O)[C@H](CCc1ccccc1)NC(=O)CN1CCOCC1)C(=O)N[C@@H](Cc1ccccc1)C(=O)N[C@@H](CC(C)C)C(=O)[C@@]1(C)CO1 [CFZ, carfilzomib]
[3]
  patients with a decline in PSA: 3.5%
[1]; Homo sapiens, 72 h
  IC50: 28 nM
[1]
  Sensitivity of tumor-derived CR cells compared with benign CR cells: more sensitive
[2]; Homo sapiens, 72 h
  IC50: 6.5 nM
[2]
  Sensitivity of tumor-derived CR cells compared with normal CR cells: significant responses
[4]
  common genes exclusively induced in the tumor CR cells: 23
  genes inhibited that were shared in the tumor CR cells: 45
[5]
  shared genes inhibited in the normal CR cells: 56

## Nc1nccc(-c2c(-c3ccc(F)cc3)ncn2C2CCNCC2)n1 [SB220025]
[1]
  Sensitivity of tumor-derived CR cells compared with benign CR cells: No significant differential responses
[2]
  Sensitivity of tumor-derived CR cells compared with normal CR cells: No significant differential responses

## S=C=NCCc1ccccc1 [PTC, phenethyl isothiocyanate]
[2]
  Sensitivity of tumor-derived CR cells compared with normal CR cells: no differences in sensitivity

## C[S+]([O-])CCCCN=C=S (stereo not shown) [SFN, sulforaphane]
[1]
  Sensitivity of tumor-derived CR cells compared with benign CR cells: more sensitive
[2]
  Sensitivity of tumor-derived CR cells compared with normal CR cells: no differences in sensitivity

## CC(C)C[C@H](NC(=O)[C@H](Cc1ccccc1)NC(=O)c1cnccn1)B(O)O [BTZ, bortezomib]
[1]
  Sensitivity of tumor-derived CR cells compared with benign CR cells: more sensitive
[2]
  Sensitivity of tumor-derived CR cells compared with normal CR cells: significant responses
[6]
  patients showing stable PSA: 25%
  patients with more than 50% decline in PSA: 4%
